# In the library only some 2% were active in any assay of this set; here they are far more common.
# ZTA DNA inh = counter-screen for EBNA-1 inhibitors: inhibitors of Epstein-Barr virus ZTA | ZTA-DNA binding, fluorescence polarization | inhibition, % at 11 µM | 0.15% of 320,000 active | AID 2234; in the data active means inhibition above about 33%
# Target sequence (P03206 whole entry, looked up): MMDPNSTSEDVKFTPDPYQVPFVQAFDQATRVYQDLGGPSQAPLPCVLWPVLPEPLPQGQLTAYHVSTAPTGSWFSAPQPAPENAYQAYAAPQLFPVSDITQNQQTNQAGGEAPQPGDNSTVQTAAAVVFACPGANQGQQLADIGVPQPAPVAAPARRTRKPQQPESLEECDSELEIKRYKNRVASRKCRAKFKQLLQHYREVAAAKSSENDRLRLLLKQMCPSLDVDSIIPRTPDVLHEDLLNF
# EBNA-1 inh = EBNA-1 DNA-binding inhibitors, primary screen, biochemical, fluorescence polarization | 0.34% of 300,000 active | AID 1950, 2009 | inhibition, % at 14.8 µM; in the data active means inhibition above about 28%
# HCV NS3 hel inh = inhibitors of HCV NS3 helicase, primary screen, biochemical, Cy5 molecular beacon fluorescence; Hepatitis C virus NS3 helicase; NS3 helicase DNA unwinding; inhibition, % at 10.9 µM; 0.56% of 290,000 active; AID 1800, 2009;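 active means inhibition above the mean of all tested compounds plus 3 SD, set per campaign, cut at about 35% in these data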;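 further: 0% = DMSO wells and 100% = thioflavine S control wells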
#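 Measured by: Cy5 fluorescence, 0 and 60 min reads / Assay system: NS3 helicase fragment of HCV / Control set: low DMSO, high thioflavine S at 110 µM / Times: 1 h reaction at 25 °C, ATP-initiated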
# FID counter = compounds displacing fluorescent DNA intercalator, primary screen, artefact control for HCV NS3 helicase inhibitor project, biochemical, FID fluorescence; inhibition, % at 7.9 µM; DNA fluorescent intercalator displacement; 0.17% of 290,000 active; in the data active means inhibition above about 37%;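 further: 0% = vehicle and 100% = reference compound; higher means more ethidium bromide displaced from hairpin DNA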
# GPR7 antag = GPR7 receptor antagonists, primary screen, cell-based, fluorescence, single concentration | GPR7-expressing cells, fluorescence antagonist assay | inhibition, % at 4.4 µM | 1.1% of 290,000 active; in the data active means inhibition above about 16%, passing the limit was not always enough;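 further: cells stimulated with the agonist NPW; 0% = agonist with vehicle and 100% = vehicle without agonist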
# Target sequence (P48145 whole entry, looked up): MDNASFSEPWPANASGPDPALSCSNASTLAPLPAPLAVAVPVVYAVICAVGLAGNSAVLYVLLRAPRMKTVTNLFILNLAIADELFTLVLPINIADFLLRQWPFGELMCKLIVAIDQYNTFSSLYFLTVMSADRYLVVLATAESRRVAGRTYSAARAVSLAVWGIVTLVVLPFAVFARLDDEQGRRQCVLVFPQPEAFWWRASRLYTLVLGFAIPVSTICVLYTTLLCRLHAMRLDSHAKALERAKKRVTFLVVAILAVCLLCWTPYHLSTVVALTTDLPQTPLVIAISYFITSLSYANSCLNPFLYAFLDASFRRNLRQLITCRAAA
# GPR7 antag conf = GPR7 receptor antagonists, confirmation, cell-based, fluorescence, single concentration | inhibition, % at 4.4 µM | shares compounds with GPR7 antag | GPR7-expressing cells, calcium fluorescence antagonist mode | 52% of 2,400 active; in the data active means inhibition above about 24%;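 further: stimulated with the GPR7 agonist NPW; 0% = agonist plus vehicle and 100% = vehicle alone without agonist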
# MCHR1 antag = MCHR1 antagonists in cells, counter-screen for GPR7 antagonist project, cell-based, fluorescence, human | 62% of 2,400 active | AID 2148, 2009 | MCHR1-expressing cells, fluorescence antagonist assay | inhibition, % at 4.4 µM | shares compounds with GPR7 antag; in the data active means inhibition above about 22%;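 further: 0% = vehicle with agonist and 100% = vehicle without agonist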
# Numbers without * were called inactive; · = no result shown.
SMILES,ZTA DNA inh,EBNA-1 inh,HCV NS3 hel inh,FID counter,GPR7 antag,GPR7 antag conf,MCHR1 antag
Cc1ccc(SCC(=O)Nc2ccc(N3CCOCC3)cc2)cc1C,-6.6,·,·,·,·,·,·
CCOc1ccc(NC(=O)CCn2c(=S)oc3ccccc32)cc1,-20.4,-2.5,14.2,-10.1,35.0*,10.3,6.1
COc1ccc(C(C)=O)cc1CC(=O)Nc1ccc2c(c1)CCC2,-11.5,-13.5,13.4,-18.9,22.4,·,·
COc1ccc(-c2c[n+]3c(n2-c2ccc(C)cc2)CCCCC3)cc1,4.5,2.9,-3.9,2.5,25.1*,46.8*,38.2*
CCOc1ccc(-n2c(-c3ccc(OC)cc3)c[n+]3c2CCCCC3)cc1,-14.1,-6.1,-10.4,5.1,36.4*,55.1*,48.7*
O=C(NCCc1ccccc1)C1CCN(Cc2cccc3ccccc23)CC1,0.0,-24.8,-49.4,18.7,28.3*,4.2,9.9
COc1cc(C2(c3ccc(O)c(OC)c3)C(=O)Nc3c(C)cc(Br)cc32)ccc1O,7.3,-8.0,·,·,·,·,·
Cc1nnsc1C(=O)N1CCCC(Nc2ccc(C(C)C)cc2)C1 (stereo unspecified),5.8,6.4,1.6,-14.7,-3.1,·,·
CCOC(=O)c1c(C)[nH]c(C(=O)OCC(=O)Nc2cccnc2Cl)c1C,-2.0,5.5,·,·,·,·,·
CCC1(CC)N([O-])C(C)=C(c2ccccc2)[N+]1=O,-2.2,0.7,-0.8,1.5,-11.8,·,·
Cc1ccc(Cn2nnc(C(=O)Nc3cccc(C)c3C)c2N)cc1,8.7,0.5,-5.3,-16.3,60.6*,77.3*,75.3*
COc1ccc(NC(=O)CSc2nccn2-c2cccc(OC)c2)cc1,8.8,7.9,7.5,-9.2,-2.1,·,·
O=C(CN1CCOCC1)Nc1c(C(=O)C2CC2)oc2ccccc12,-4.2,3.5,4.6,-18.9,-6.3,·,·
CC(=O)c1ccc(NC(=S)NC(=O)/C=C/c2ccc(F)cc2)cc1,7.5,-15.9,10.4,-10.3,47.8*,10.6,12.8
Clc1cccc(CON/C=N/c2ncnc3sccc23)c1,-8.2,-5.5,-1.8,-11.7,36.8*,13.9,39.9*
O=[N+]([O-])c1ccc(-c2csc3[n+]2CCS3)cc1,17.5,-3.0,-14.6,5.7,28.9*,-1.4,13.8
CC(C)CCN1C(=O)c2ccc(C(=O)Nc3ccc(Br)cc3C(=O)O)cc2C1=O,-7.4,-7.3,16.2,10.1,0.2,·,·
c1ccc(N2CCN(c3nnnn3-c3ccccc3)CC2)cc1,2.8,0.4,-9.5,-24.1,26.3*,18.9,9.1
Cc1ccc(C(=O)c2oc3ccc(Cl)cc3c2NC(=O)CN2CCN(C)CC2)cc1,11.5,14.8,-33.8,26.6,23.8*,29.1*,42.3*
COc1cccc(NS(=O)(=O)c2ccc3c(c2)CCCN3C(C)=O)c1,-13.9,14.8,3.5,-9.6,6.5,·,·
CCCCN(CC)CCCNC(=O)c1cc2cc3ccc(C)cc3nc2o1,-12.2,-3.4,-11.7,7.4,-4.2,·,·
Cc1ccc(S(=O)(=O)Cc2nnnn2-c2ccccc2)cc1,16.8,2.3,0.0,-5.8,-2.3,·,·
O=C(c1cc2ccccc2o1)N1CCN(C/C=C/c2ccccc2)CC1,-0.1,-1.5,-21.6,-7.5,28.6*,7.0,21.4*
CCOc1ccc(NC(=O)COc2ccc(C(=O)NC(C)c3ccc(S(N)(=O)=O)cc3)cc2OC)cc1 (stereo unspecified),-4.0,0.8,·,·,·,·,·
CCc1ccccc1NC(=O)c1cc([N+](=O)[O-])ccc1N1CCOCC1,8.1,-8.0,23.6,-8.4,33.1*,-4.1,4.6
SMILES,ZTA DNA inh,EBNA-1 inh,HCV NS3 hel inh,FID counter,GPR7 antag,GPR7 antag conf,MCHR1 antag
CC1=C(C(=O)Nc2ccccc2C(=O)N2CCC(C)CC2)SCCO1,17.1,0.9,-1.4,-14.8,-11.4,·,·
CCOc1ccc(S(=O)(=O)N2CCC(C(=O)NC3CCCC3)CC2)cc1,-12.8,-13.5,1.9,-39.5,-11.2,·,·
COc1ccc(CNC(=O)[C@H](C)NC(=O)[C@@H]2Cc3ccccc3CN2)cc1,11.9,8.2,-1.2,1.5,-8.5,·,·
COc1cccc(-n2ccnc2SCC(=O)Nc2ccccc2F)c1,3.5,2.8,-0.9,-16.7,21.3*,18.0,3.0
COc1ccc(NC(=O)CCCCCn2nnc3ccccc3c2=O)cc1,·,·,-3.9,-28.2,-15.3,·,·
COc1cccc2sc(N(CCCN(C)C)C(=O)c3ccc(S(=O)(=O)N4CCCc5ccccc54)cc3)nc12,2.9,6.3,-47.6,26.8,34.9*,50.2*,41.5*
CCCCn1c(N)c(N(CC(C)C)C(=O)c2ccc(COc3ccccc3)o2)c(=O)[nH]c1=O,-1.7,11.0,-1.7,-47.2,26.1*,32.3*,20.6
CCCCCC(=O)Nc1ccc(C(=O)CN2C(=O)NC3(CCCCCC3)C2=O)cc1,12.8,-1.6,·,·,·,·,·
CCOc1cccc(NC(=O)C2CCCN(S(=O)(=O)c3ccc(-n4cnnn4)cc3)C2)c1 (stereo unspecified),-13.6,2.1,2.4,3.1,-9.2,·,·
CC1CC(C)C[N+](=C2C=C(N3CCCC3)CC(C)(C)C2)C1 (stereo unspecified),·,·,0.6,12.1,49.6*,58.0*,53.4*
CC(C)(C)OC(=O)N[C@@H](COCc1ccccc1)C(=O)N[C@@H](CO)[C@H](O)[C@@H]1C[C@@H]1C(=O)NC1CCCCC1,0.2,3.2,-23.4,-41.2,9.1,·,·
Fc1ccc(C2=CC(c3ccco3)n3ncnc3N2)cc1 (stereo unspecified),-3.6,3.3,0.8,-10.0,1.7,·,·
COc1ccc(C(=O)NCc2nnc(SCC(=O)Nc3cc(Cl)ccc3OC)o2)cc1,-1.3,-4.9,0.9,-9.9,39.8*,9.9,15.4
C=CCn1cc(CN2CCC(C(=O)Nc3cccc(-c4cccc(F)c4)c3)CC2)c(C)n1,8.4,10.9,-73.0,19.9,12.4,·,·
COc1cc(NC(=O)C2CSC3(C)CCC(=O)N23)c(OC)cc1Cl (stereo unspecified),0.4,1.2,·,·,·,·,·
CCN(Cc1ccccc1)C(=O)COc1cc(=O)n(CC)c2ccccc12,-10.9,1.7,-6.2,-30.5,-2.1,·,·
N#CCOC(=O)[C@H](Cc1c[nH]c2ccccc12)NS(=O)(=O)c1ccc(Cl)cc1,-17.2,-15.1,-10.8,-15.5,43.0*,48.5*,33.2*
O=C1COc2ccc(NC(=O)c3ccccc3C(=O)O)cc2N1,-4.0,11.7,1.7,-2.1,-25.7,·,·
C=CCc1cccc([C@@H]2[C@@H](C)CC[C@H]3C(=O)N4[C@@H](c5cc(OC)c(OC)c(OC)c5)c5[nH]c6ccccc6c5C[C@H]4C(=O)N23)c1,0.3,3.1,6.9,-21.8,33.1*,8.4,5.8

# Screening results from PubChem.
